From PubChem BioAssay
NadD inh: inhibitors of S. aureus NadD, primary screen, biochemical, colorimetric, uHTS | inhibition, % at 20 µM | hit rate 0.78% among 360,000 | Nicotinate-nucleotide adenylyltransferase NadD (Staphylococcus aureus N315) | purified NadD enzyme, colorimetric absorbance read-out; in the data active means inhibition above about 26%
PP5 inh: PP5 phosphatase inhibitors, primary screen, biochemical, fluorescence; Serine/threonine-protein phosphatase 5 (Homo sapiens), P53041; purified PP5c, OMFP substrate fluorescence; inhibition, % at 6.7 µM; hit rate 0.18% among 320,000;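 active means inhibition above the campaign's mean inhibition across all tested compounds plus 3 SD, cut at about 9.5% in these data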
HCV core dimer: inhibitors of HCV core protein dimerization, primary screen, biochemical, TR-FRET, high-throughput; TR-FRET GST/Flag-core106 dimerization, 1536-well; inhibition, % at 5 µM; hit rate 0.33% among 300,000; AID 1899, 2009;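 active means inhibition above the mean of all tested compounds plus 3 SD, set per screening campaign, cut at about 45% in these data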
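test system = GST/Flag-tagged HCV core106 proteins | probe or stimulus = Eu donor and XL665 acceptor anti-tag antibodies | times = compound-protein-antibody incubation 4 h at 22.5 °C | signal = TR-FRET, excitation 340 nm, emission 617 and 671 nm | measure = percent inhibition of core106 dimerization signal | controls = wells lacking GST-core106 and wells with excess unlabelled core106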
Myeloid diff MLP: induction of myeloid progenitor differentiation, primary screen, cell-based, flow cytometry, MLPCN library; calls only at 10 µM; ER-HoxA9 myeloid progenitors, lysozyme-GFP differentiation; AID 624256, 2012; hit rate 1% among 360,000;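 active means normalized GFP-positive differentiation at or above the plate's own cutoff, the solvent-only control mean plus 3 SD; inconclusive means no clear call, values can overlap the other calls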;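 further: cells exposed to compound for four days before flow analysis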
CTSL1 counter: Fasciola hepatica cathepsin L1 inhibitors, primary screen, counter-screen for PFM18AAP inhibitor project, biochemical, QFRET, fluorogenic peptide substrate. recombinant F. hepatica cathepsin L1, Z-Leu-Arg-MCA fluorescence. inhibition, % at 5.96 µM. hit rate 0.49% among 300,000. AID 1906, 2009;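 active means inhibition above the mean of all tested compounds plus 3 SD, set per screening campaign, cut at about 17% in these data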
PP1 inh: PP1-alpha phosphatase inhibitors, primary screen, counter-screen for PP5 inhibitor project, biochemical, fluorescence, OMFP substrate, single point; hit rate 0.9% among 320,000; inhibition, % at 6.7 µM; Serine/threonine-protein phosphatase PP1-alpha catalytic subunit (Homo sapiens), P62136; AID 2235, 2010; purified PP1alpha;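 active means inhibition above the mean inhibition of all tested compounds plus 3 SD, computed separately for each screening campaign, cut at about 15% in these data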
Target sequence (P62136 whole entry, looked up): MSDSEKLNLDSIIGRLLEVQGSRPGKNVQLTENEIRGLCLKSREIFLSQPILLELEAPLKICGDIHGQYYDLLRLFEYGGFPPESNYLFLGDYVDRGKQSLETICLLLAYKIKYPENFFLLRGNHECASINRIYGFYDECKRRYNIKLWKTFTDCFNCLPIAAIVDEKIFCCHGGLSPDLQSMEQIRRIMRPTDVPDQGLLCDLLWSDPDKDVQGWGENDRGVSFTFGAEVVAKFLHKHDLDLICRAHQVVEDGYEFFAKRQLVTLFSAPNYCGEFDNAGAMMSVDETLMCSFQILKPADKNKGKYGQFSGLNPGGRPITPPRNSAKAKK
NadD inh conf: inhibitors of S. aureus NadD, confirmation, biochemical, colorimetric, single concentration; shares compounds with NadD inh; purified S. aureus NadD, colorimetric enzyme assay; inhibition, % at 20 µM; hit rate 13% among 2,000; AID 624309, 2012; in the data active means inhibition mostly above about 42%, no sharp cut-off; inactive means mostly below about 42%
A number is an active result; i = inactive; ? = inconclusive; nt = no result shown; + = active, no number. A selection: hits, their analogues and other compounds. The true share with any hit is near 3.1%.

SMILES | NadD inh | PP5 inh | HCV core dimer | Myeloid diff MLP | CTSL1 counter | PP1 inh | NadD inh conf
CC(C)C[C@@H](CN1CCCC1CN1C(=S)NC[C@@H]1Cc1ccc(O)cc1)N1C[C@H](Cc2ccc(O)cc2)N(CC2CCCCCC2)C1=S (stereo partly drawn) | 55 | nt | nt | i | nt | nt | i
Nc1ncc2c(n1)-c1cc(Cl)ccc1SC2 | 29 | i | i | i | i | i | i
O=C(COC(=O)c1ccc(Br)o1)Nc1nc2c(F)c(F)c(F)cc2s1 | 34 | i | i | i | i | i | i
COc1ccc(-c2csc(NC(=O)c3ccccc3NS(=O)(=O)c3ccc(C)cc3)n2)cc1 | 42 | i | i | i | i | i | 51
N=c1c(S(=O)(=O)c2ccc(Cl)cc2)cc2c(=O)n3ccccc3nc2n1C1CCCCC1 | 43 | i | i | i | i | i | i
Cc1cc(C)c2nc(NNC(=O)c3ccc(S(=O)(=O)N4CC(C)CC(C)C4)cc3)sc2c1 (stereo not drawn) | 34 | i | i | i | i | 16 | i
O=C(N=c1ccn(-c2nc3ccccc3nc2NS(=O)(=O)c2ccc(Cl)cc2)cc1)c1cccs1 | 29 | i | i | i | i | i | i
COc1cccc(C=C(C#N)C(=O)c2ccccc2)c1 | 32 | nt | nt | i | nt | nt | i
C=CCC1(CC=C)CCCN1C(=O)C1CCC(=O)N(CCc2ccccc2)C1 (stereo not drawn) | i | i | i | i | i | i | nt
CC(C)C[C@H]1CNC(=S)N1C[C@H]1CCCN1C[C@H](CC(C)C)N1C[C@H](Cc2ccc(O)cc2)N(CC2CCCCC2)C1=S | 41 | nt | nt | ? | nt | nt | i
COc1ccc(N2C(=O)CS/C2=N\C(=S)Nc2ccccc2)cc1 | i | i | i | i | i | i | nt
Cc1[nH]n(-c2ccc(Br)cc2)c(=O)c1C=Nc1ccc(S(=O)(=O)Nc2nccs2)cc1 | 42 | i | i | i | i | i | i
COc1ccc(N2C(=O)/C(=C\c3ccco3)N=C2SCC(=O)NC(C)(C)C)cc1Cl | 31 | i | i | i | i | i | i
CS(=O)(=O)c1ccc(C(=O)CN2C(=O)NC3(CCCc4ccccc43)C2=O)cc1 (stereo not drawn) | i | i | nt | i | nt | i | nt
COc1ccc2[nH]cc(C=O)c2c1 | i | i | i | i | i | i | nt
COc1ccc(-c2[nH]n(-c3ccc([N+](=O)[O-])cc3)c(=O)c2C=NCc2ccncc2)cc1 | 29 | i | i | i | i | i | i
O=c1cc(CN2CCN(C/C=C/c3ccccc3)CC2)c2cc(O)c(-c3ccccc3)cc2o1 | 39 | i | i | i | i | i | i
COc1ccc(CCNC(=O)COC(=O)Cn2cnc3c2c(=O)n(C)c(=O)n3C)cc1 | i | i | nt | i | nt | i | nt
O=C(/C=C/c1cccc([N+](=O)[O-])c1)NC(=S)Nc1cccc(NC(=O)c2ccccc2Cl)c1 | 29 | i | i | i | i | i | i
O=C(NC1CCCN(CCc2ccccc2)C1)c1c(F)cccc1F (stereo not drawn) | i | i | i | i | i | i | nt
Cc1sc2ncnc(N3CCC(C(=O)N(CC(C)C)c4nc5ccccc5s4)CC3)c2c1C | i | i | i | i | i | i | nt
CC(=O)Nc1ccc(S(=O)(=O)NCCSCc2c(Cl)cccc2Cl)cc1 | i | i | i | i | i | i | nt
O=C1NC[C@H](Cc2ccc(O)cc2)N(C[C@@H]2CCCN2C[C@H](Cc2ccc(O)cc2)N2C[C@H](Cc3ccccc3)N(CC3CCCCC3)C(=O)C2=O)C1=O | 33 | nt | nt | i | nt | nt | i
COc1ccc(NC(=O)c2cccc(S(=O)(=O)N3CCN(c4ccccc4)CC3)c2)c(OC)c1 | i | i | nt | i | nt | i | nt
Cc1cc(-c2ccccc2)c2c(n1)sc1c(O)cc(=O)[nH]c12 | nt | i | i | nt | i | i | nt
SMILES | NadD inh | PP5 inh | HCV core dimer | Myeloid diff MLP | CTSL1 counter | PP1 inh | NadD inh conf
Cc1ccc(S(=O)(=O)N2CCN(C(=O)CSc3ccccn3)CC2)c(C)c1 | i | i | i | i | i | i | nt
CCc1nnc(NS(=O)(=O)c2ccc(N=Cc3c(C)[nH]n(-c4ccc(C)c(C)c4)c3=O)cc2)s1 | 37 | i | i | i | i | i | 55
CCOc1ccc(S(=O)(=O)Nc2nc3ccccc3nc2-n2ccc(=NC(=O)c3cccs3)cc2)cc1 | 26 | i | i | i | i | i | i
N#Cc1c(-c2ccco2)cc(-c2ccc(F)cc2)nc1N | 52 | i | i | i | i | i | i
COc1ccccc1CNc1nc(Nc2cccc(-c3cnco3)c2)c2sccc2n1 | 40 | nt | nt | i | nt | nt | i
CC(=O)NC(C)c1ccc(C(=O)CSc2nnc(C3CC3)n2C2CC2)cc1 (stereo not drawn) | i | i | nt | i | nt | i | nt
Cn1c(=O)c2c([nH]c(=S)n2Cc2ccc(Cl)cc2)n(C)c1=O | 32 | i | i | i | i | i | i
CCOc1cc(/C=N/NC(=O)CNc2ccc(C)cc2)ccc1OC(=O)c1ccccc1 | 33 | i | i | i | i | 15 | i
CCCNC(=O)C1(C)CCCN(C(=O)c2cc(F)ccc2C)C1 (stereo not drawn) | i | nt | nt | i | nt | nt | nt
N#C/C(=C/c1ccc(-c2ccc([N+](=O)[O-])cc2)o1)C(=O)Nc1nc(-c2cccs2)cs1 | 48 | nt | nt | i | nt | nt | i
C#CCOCCOCCOCCNc1nc(N2CCN(C(=O)Cn3cc(CC(C)O)nn3)CC2)nc(N2CCN(C(=O)[C@H](C)n3cc(CCC(=O)O)nn3)CC2)n1 (stereo partly drawn) | i | nt | nt | i | nt | nt | nt
CCCCCCn1cc(CN2CC(N(C)CC)CS2(=O)=O)nn1 (stereo not drawn) | i | nt | nt | i | nt | nt | nt
CC(C)CN1CCC(=O)N([C@H](CO)c2ccccc2)CC1 | nt | i | i | nt | i | i | nt
CCOC(=O)c1c(C)nc2sc(C(N)=O)c(N)c2c1-c1ccccc1 | i | i | i | i | i | i | nt
NN=C1c2ccccc2C(=O)C1C(=O)C(c1ccccc1)c1ccccc1 (stereo not drawn) | 30 | nt | nt | i | nt | nt | 50
COc1cccc(C(=O)Nc2nnc(S(=O)(=O)N(C)Cc3ccc(F)cc3)s2)c1 | 30 | i | i | i | i | i | i
C(=C\c1ccccc1)/CSc1nnc(-c2ccccc2)n1Cc1ccco1 | i | i | i | ? | i | i | nt
COCC1CCN(C(=O)c2cc(COc3cc(C)c(Cl)c(C)c3)on2)C1 (stereo not drawn) | i | i | i | i | i | i | nt
O=S(=O)(O)c1cc(O)c2ccc(Nc3ccccc3)cc2c1 | 33 | nt | nt | i | nt | nt | 66
O=[N+]([O-])c1ccc(S(=O)(=O)N2CCN(Cc3ccco3)CC2)cc1 | i | i | i | i | i | i | nt
